Experimental data: ChEMBL document CHEMBL1121421, “2,4-Diamino-5-benzylpyrimidines and analogues as antibacterial agents. 2. C-Alkylation of pyrimidines with Mannich bases and application to the synthesis of trimethoprim and analogues” (J Med Chem, 1980)
≈ marks a conversion by molar mass, not a printed value.

Tests used:
Dihydrofolate reductase = target: T1, Dihydrofolate reductase (Rattus norvegicus, UniProt Q920D2); test: (§1) Inhibitory activity against Dihydrofolate reductase enzyme purified from rat liver.; conditions: read-out: I50
T1 sequence (Q920D2 whole entry): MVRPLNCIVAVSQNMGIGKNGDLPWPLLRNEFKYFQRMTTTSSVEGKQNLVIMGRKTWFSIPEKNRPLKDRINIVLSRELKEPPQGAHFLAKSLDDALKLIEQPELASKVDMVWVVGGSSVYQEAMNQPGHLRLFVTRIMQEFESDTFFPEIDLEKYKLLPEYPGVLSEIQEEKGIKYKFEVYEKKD

Salmonella = test: Antibacterial activity against typhi CN512.; type: functional, salmonella typhosa
Proteus vulgaris = test: Antibacterial activity against Proteus vulgaris CN 329.; type: functional
Streptococcus pyogenes = test: Antibacterial activity against Streptococcus pyogenes CN10; type: functional
[1] = target: Bifunctional dihydrofolate reductase-thymidylate synthase (Plasmodium berghei str. ANKA, UniProt Q27713); test: Inhibitory activity against Dihydrofolate reductase enzyme purified from Plasmodium berghei.; conditions: read-out: I50
Escherichia coli = test: Antibacterial activity against Escherichia coli CN314.; type: functional
Staphylococcus aureus = test: Antibacterial activity against Staphylococcus aureus CN491.; type: functional
Shigella dysenteriae = test: Antibacterial activity against of against Shig dysentariae CN 1523.; type: functional
Klebsiella pneumoniae = test: Antibacterial activity against Klebsiella pneumoniae CN 3632.; type: functional
Serratia marcescens = test: Antibacterial activity against of against Serr. marcescens CN 398.; type: functional
[2] = target: T2, Dihydrofolate reductase (Rattus norvegicus) (UniProt Q920D2); test: as §1; parameters: scale not given: the % may be the effect or the level left
T2 sequence (whole entry): T1 sequence (Q920D2 whole entry)
How it was run: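 Partially purified rat liver dihydrofolate reductase in phosphate buffer. Compound was preincubated with enzyme and buffer for 5 min at 37 °C. NADPH was then added, followed by FH₂ to start the reaction. IC₅₀ (50% drop in reaction rate) was taken from titrations over three to six compound concentrations. Otherwise the value is the percent inhibition at the highest concentration tested.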

Sequence of Bifunctional dihydrofolate reductase-thymidylate synthase (Q27713 whole entry): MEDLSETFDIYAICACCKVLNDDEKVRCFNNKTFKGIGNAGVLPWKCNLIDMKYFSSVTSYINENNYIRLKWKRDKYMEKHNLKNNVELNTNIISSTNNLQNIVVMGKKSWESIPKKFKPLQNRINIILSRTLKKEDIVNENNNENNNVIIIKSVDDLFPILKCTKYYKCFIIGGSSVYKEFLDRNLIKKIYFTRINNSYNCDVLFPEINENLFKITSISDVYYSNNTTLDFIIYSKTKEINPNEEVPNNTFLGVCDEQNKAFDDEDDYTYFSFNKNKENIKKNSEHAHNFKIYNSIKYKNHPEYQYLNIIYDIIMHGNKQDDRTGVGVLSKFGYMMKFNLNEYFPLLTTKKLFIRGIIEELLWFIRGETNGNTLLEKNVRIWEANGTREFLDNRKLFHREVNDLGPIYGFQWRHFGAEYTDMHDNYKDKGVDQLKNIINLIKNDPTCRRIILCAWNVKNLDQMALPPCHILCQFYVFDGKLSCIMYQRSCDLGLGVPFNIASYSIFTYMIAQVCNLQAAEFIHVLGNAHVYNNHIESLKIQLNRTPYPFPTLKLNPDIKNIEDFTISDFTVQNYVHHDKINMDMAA

Compound `COc1cc(Cc2cnc(N)nc2N)cc(OC)c1O` [4-HYDROXYTRIMETHOPRIM] has an IC50 (Dihydrofolate reductase) of 92 µM, an MIC (Salmonella) of 0.03 µg/mL (≈ 0.109 µM) and an MIC (Proteus vulgaris) of 2 µg/mL (≈ 7.24 µM). The MIC (Streptococcus pyogenes) was 0.5 µg/mL (≈ 1.81 µM), the IC50 [1] was 0.3 µM and the MIC (Escherichia coli) was 0.125 µg/mL (≈ 0.452 µM). The MIC (Staphylococcus aureus) was 0.5 µg/mL (≈ 1.81 µM).

Work on `COc1cc(Cc2c(N)nc(N)nc2O)cc(OC)c1O` yielded an MIC (Shigella dysenteriae) of over 100 µg/mL, an MIC (Salmonella) of over 100 µg/mL and an MIC (Proteus vulgaris) of over 100 µg/mL. For the same compound, the MIC (Streptococcus pyogenes) was over 100 µg/mL, the MIC (Klebsiella pneumoniae) was over 100 µg/mL and the MIC (Serratia marcescens) was over 100 µg/mL. The MIC (Escherichia coli) was over 100 µg/mL and the MIC (Staphylococcus aureus) was over 100 µg/mL.

With `COc1cc(Cc2c[n+](C)c(N)nc2N)cc(OC)c1OC.[I-]` the MIC (Shigella dysenteriae) was 25 µg/mL, the Activity [2] was 41% and the MIC (Salmonella) was 25 µg/mL. It also gave an MIC (Proteus vulgaris) of over 100 µg/mL, an MIC (Streptococcus pyogenes) of 50 µg/mL and an MIC (Klebsiella pneumoniae) of over 100 µg/mL. For the same compound, the MIC (Escherichia coli) was 50 µg/mL and the MIC (Staphylococcus aureus) was 50 µg/mL.

`COc1cc(Cc2c(C)nc(N)nc2N)cc(OC)c1OC` showed an MIC (Shigella dysenteriae) of 30 µg/mL (≈ 98.6 µM), an MIC (Salmonella) of 30 µg/mL (≈ 98.6 µM) and an MIC (Proteus vulgaris) of over 100 µg/mL. It also gave an MIC (Streptococcus pyogenes) of 30 µg/mL (≈ 98.6 µM), an MIC (Klebsiella pneumoniae) of over 100 µg/mL and an MIC (Serratia marcescens) of over 100 µg/mL. For the same compound, the MIC (Escherichia coli) was 30 µg/mL (≈ 98.6 µM) and the MIC (Staphylococcus aureus) was 30 µg/mL (≈ 98.6 µM).

`COc1cc(Cc2cnc(N)nc2N)cc(OC)c1OC` [TRIMETHOPRIM] gave an MIC (Shigella dysenteriae) of 0.1 µg/mL (≈ 0.344 µM), an MIC (Salmonella) of 0.3 µg/mL (≈ 1.03 µM) and an MIC (Proteus vulgaris) of 1 µg/mL (≈ 3.44 µM). The MIC (Streptococcus pyogenes) was 0.3 µg/mL (≈ 1.03 µM), the MIC (Klebsiella pneumoniae) was 0.3 µg/mL (≈ 1.03 µM) and the MIC (Serratia marcescens) was 3 µg/mL (≈ 10.3 µM). For the same compound, the MIC (Escherichia coli) was 0.3 µg/mL (≈ 1.03 µM) and the MIC (Staphylococcus aureus) was 1 µg/mL (≈ 3.44 µM).
